Shown are actives, neighbours in structure and some others; about 0.77% of the full set was active somewhere.
bIAP activator: bovine intestinal alkaline phosphatase activators, primary screen, biochemical, bovine IAP, CDP-star luminescence; alkaline phosphatase, intestinal [Bos taurus]; purified bovine IAP, 30 min; stronger effect = higher value; fold of DMSO-control signal, blank-subtracted; activation factor at 20 µM; 0.17% of 200,000 active;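 active = activation factor of 2 or more at 20 µM, a signal rise over negative controls twice the positive control's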
bIAP inhibitor: bovine intestinal alkaline phosphatase inhibitors, primary screen, selectivity assay for TNAP inhibitor project, biochemical, bovine IAP, CDP-star luminescence; 190,000 tested, under 10 active; purified bovine IAP, 30 min; inhibition, % at 20 µM;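 active = over 50% inhibition of intestinal alkaline phosphatase at 20 µM in the single-dose screen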
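Assay system – bovine IAP enzyme · Quantity – bovine IAP at 1/65,000,000 final dilution · Detection – CDP-star luminescence signal · Times – 30 min reaction at room temperature · Also added – CDP-star substrate at 30 µM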
mIAP inh: inhibitors of mouse IAP, primary screen, biochemical, luminescence, uHTS | purified mouse IAP, CDP-Star luminescence, 30 min | 0.2% of 330,000 active | AID 2806, 2010 | inhibition, % at 10 µM;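 active = inhibition of at least 40% at 10 µM in the primary screen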
mIAP activ: activators of mouse IAP, primary screen, biochemical, luminescence, uHTS | intestinal alkaline phosphatase [Mus musculus] | AID 2805, 2010 | muIAP, CDP-Star luminescence, 30 min; stronger effect = higher value; 1 = vehicle-only enzyme signal, 0 = enzyme-free wells | activation factor at 10 µM | 0.24% of 330,000 active;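 active = activation factor of at least 2 at 20 µM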
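Assay system: mouse IAP enzyme; reagent: chemiluminescent substrate CDP-Star; dosing: test compounds delivered from DMSO solution; schedule: 30 min at room temperature; measured by: luminescence from enzymatic CDP-Star hydrolysis; controls: DMSO-only wells and no-enzyme negative control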
hIAP inh: human IAP inhibitors, primary screen, biochemical, luminescence, uHTS | purified IAP, CDP-Star luminescence, 30 min | 0.12% of 330,000 active | AID 2544, 2010 | inhibition, % at 10 µM;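 active = inhibition reaching a set limit with compound at 10 µM in the primary screen, cut at about 35% in these data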
Target sequence (P09923 whole entry, looked up): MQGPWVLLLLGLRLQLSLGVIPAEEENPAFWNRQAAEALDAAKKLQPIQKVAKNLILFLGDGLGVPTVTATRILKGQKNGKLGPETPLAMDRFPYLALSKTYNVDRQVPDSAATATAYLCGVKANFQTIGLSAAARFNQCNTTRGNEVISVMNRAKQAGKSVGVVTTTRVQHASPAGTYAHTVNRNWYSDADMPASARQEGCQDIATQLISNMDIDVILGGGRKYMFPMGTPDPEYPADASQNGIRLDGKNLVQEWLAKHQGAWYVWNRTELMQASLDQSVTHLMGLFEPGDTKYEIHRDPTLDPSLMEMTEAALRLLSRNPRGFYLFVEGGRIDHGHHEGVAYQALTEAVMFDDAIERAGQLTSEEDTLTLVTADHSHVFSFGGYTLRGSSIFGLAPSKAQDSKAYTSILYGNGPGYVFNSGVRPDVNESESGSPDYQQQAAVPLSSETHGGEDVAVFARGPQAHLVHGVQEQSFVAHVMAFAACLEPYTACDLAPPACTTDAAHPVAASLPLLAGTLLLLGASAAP
hIAP activ: human IAP activators, primary screen, biochemical, luminescence, uHTS; activation factor at 10 µM; Intestinal-type alkaline phosphatase (Homo sapiens), P09923; purified human IAP, CDP-Star luminescence, 30 min; stronger effect = higher value; 1 = vehicle-only enzyme, 0 = enzyme-free background; 0.16% of 330,000 active;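 active = activation factor of the enzyme at least 2-fold when tested at 20 µM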
Hits are given with their value; . = inactive; / = not tested or not shown.

SMILES	bIAP activator	bIAP inhibitor	mIAP inh	mIAP activ	hIAP inh	hIAP activ
Cc1cnc(NC(=O)C2CC=CCC2)s1 (stereo unspecified)	/	/	.	.	.	.
COc1cc(/C=C2\COC/C(=C\c3ccc(O)c(OC)c3)C2=O)ccc1O	/	/	42	.	.	.
CSc1cccc(NC(=O)NCc2cccc(CNC(=O)Nc3cccc(SC)c3)c2)c1	/	/	.	2.1	.	.
S=C(NCC1CCCCC1)Nc1ccc(Oc2ccccc2)cc1	.	.	.	3.26	.	.
COC(=O)c1cc(-c2ccccc2)n[nH]1	.	.	.	.	.	.
Cc1c(Cc2ccccc2)c(=O)oc2cc(OCC(=O)NCC3CCC(C(=O)O)CC3)ccc12 (stereo unspecified)	/	/	.	.	.	.
Cc1ccc(CN(C(=O)c2csnn2)C(C(=O)NC2CCCC2)c2ccccn2)cc1 (stereo unspecified)	/	/	.	.	.	.
Cc1ccc(Cl)cc1-n1ncc2c(NNC(=O)c3ccco3)ncnc21	.	.	.	.	.	2.4
S=C(Nc1ccc(Oc2ccccc2)cc1)NC1CCCC1	.	.	.	2.72	.	.
Cc1cc(Cl)ccc1NC(=O)C(=O)N/N=C/c1ccc2c(c1)OCO2	/	/	.	.	.	.
O=C1CCC/C(=N/NC(=O)c2sc3ccccc3c2Cl)C1	/	/	.	.	.	2.8
COc1cccc(-c2cccc(NC(=O)C3CCN(Cc4cnn(C)c4)CC3)c2)c1	/	/	.	.	.	.
Cc1c(C)c2ccc(OCC(=O)Nc3ccc(S(N)(=O)=O)cc3)c(C)c2oc1=O	/	/	.	.	.	.
CCCCc1ccc(NC(=S)NCc2ccc(OC)cc2)cc1	.	.	.	2.55	.	.
COc1cc(/C=C2\SC(=S)N(Nc3ccccc3)C2=O)cc(OC)c1OC	.	.	40	.	.	.
CC(=O)N1CCOc2ccc(S(=O)(=O)N3CCC(C(=O)Nc4ccc(C)cc4)CC3)cc21	/	/	.	.	.	.
CCc1ccc(-c2nc(CN3CCC(C(=O)NCCc4ccc(OC)c(OC)c4)CC3)c(C)o2)cc1	2.1	.	.	.	.	.
CCc1cc(Cn2nc(-c3ccccc3)cc2C(=O)NCc2cccs2)on1	/	/	.	3.6	.	.
NC1=NC(=O)/C(=C\c2ccc(-c3ccc(Cl)cc3)o2)S1	/	/	.	.	.	.
COc1cc(NC(=O)C2CCN(S(=O)(=O)c3ccc(Cl)cc3)CC2)ccc1-n1cnnn1	.	.	.	2.3	.	.
COc1ccc(COC(=O)C2CCN(S(=O)(=O)c3ccc(C)cc3)CC2)cc1	/	/	.	.	.	.
Cc1ccc(C2=NN(C3=NN=C(N)Cc4ncnn43)C(O)(C(F)(F)F)C2)cc1 (stereo unspecified)	.	.	.	.	.	.
Clc1ccc(N2N=C(c3cccs3)CC2c2ccco2)cc1 (stereo unspecified)	.	.	.	.	.	.
Cc1ccccc1NC(=O)CSc1nnnn1C	.	.	.	.	.	.
O=C(CSCc1ccco1)c1ccc(Cl)s1	.	.	45	.	.	.
SMILES	bIAP activator	bIAP inhibitor	mIAP inh	mIAP activ	hIAP inh	hIAP activ
CS(=O)(=O)Cc1ccc(C(=O)NNC(=O)c2cc(-c3ccccc3)n[nH]2)cc1	/	/	.	.	.	.
Nc1[nH]nc2nc(NCc3ccccc3)c3c(c12)CCN(Cc1ccccc1)C3	4.7	.	.	.	.	.
Cc1ccc(/C=C2\SC(=S)N(C3CCS(=O)(=O)C3)C2=O)o1 (stereo unspecified)	.	.	.	.	.	.
Cc1ccc(S(=O)(=O)N2CCOCC2)cc1C(=O)OC(C)C(=O)c1ccccc1 (stereo unspecified)	/	/	.	.	.	.
COc1cc(/C=C/C(=O)OCC(=O)NCCC2=CCCCC2)cc(OC)c1OC	/	/	.	.	.	.
Cn1cnnc1SCC(=O)N1CCC(Cc2ccccc2)CC1	2.4	.	.	.	.	.
CN(C)c1ccc(/C=C/c2ccc3ccccc3[n+]2C)cc1	.	.	41.7	.	.	.
O=C1CCCCN1CC(=O)N1CCCC(Nc2ccc(F)cc2)C1 (stereo unspecified)	/	/	44	.	.	.
COc1cccc(NC(=O)NC2CCN(Cc3nnnn3Cc3ccc4c(c3)OCO4)CC2)c1	/	/	.	2.5	.	.
CCOC(=O)CN1NC2(CCCCC2)NC1=S	.	.	51	.	.	.
Cc1cc(=O)oc2cc(OCC(=O)Nc3c(C)n(C)n(-c4ccccc4)c3=O)c(Cl)cc12	/	/	.	.	.	.
CCS(=O)(=O)NCc1ccc2[nH]c3c(c2c1)CCCC3	.	.	.	.	.	.
COc1ccc(C(=O)NCCCn2nc(C)cc2C)cc1S(=O)(=O)N1CCOCC1	/	/	.	.	.	.
O=C(Nc1ccc(F)cc1)Nc1cnccn1	/	/	.	.	.	.
Cc1cccc(NC(=S)NC2CCCC2)c1	.	.	.	.	.	.
CCCCCCc1ccc(N2C[C@H](CCCCC)[C@@H](CC(=O)NCc3ccccc3)C2=O)cc1	/	/	.	2.34	.	.
Cc1ccc(S(=O)(=O)N2CCN(CC(=O)NC3CCCc4ccccc43)CC2)c(C)c1 (stereo unspecified)	56	.	.	.	.	.
Cc1ccc(NC(=O)COc2ccccc2CNC(C)(C)CC(C)(C)C)cc1	30.3	.	.	.	.	.
CC(=O)c1ccc(N=Nc2ccc(N(C)C)cc2)cc1	.	.	.	.	.	.
COc1ccc(OC)c(/C=C(\C)C(=O)c2c(C)cc(C)[nH]c2=O)c1	/	/	.	.	.	.
CC(=O)NNc1ncnc2c1cnn2-c1ccc(C)cc1	.	.	.	.	.	3.1
Cc1cc(C)c(O)c(-c2cc(C(=O)NCCc3ccc(S(N)(=O)=O)cc3)[nH]n2)c1	/	/	.	.	.	.
O=C(NC(Nc1ccc(F)cc1)(C(F)(F)F)C(F)(F)F)c1cccnc1	2	.	.	.	.	.
Oc1cccc(/C=N/Nc2nn3cnnc3c3ccccc23)c1	/	/	.	.	.	.
C#CCOCCOCCOCCNc1nc(N2CCN(C(=O)[C@H]([C@@H](C)CC)n3cc([C@@H](N)Cc4ccc(O)cc4)nn3)CC2)nc(N2CCN(C(=O)[C@H](Cc3cc4ccccc4[nH]3)n3cc([C@@H](N)C(C)CC)nn3)CC2)n1 (stereo partly specified)	.	.	.	.	.	.
COc1cccc2c1NC(C(=O)O)C1CC=CC21 (stereo unspecified)	.	.	57	.	.	.
CSCCC(NC(=O)c1ccccc1Cl)C(=O)NNC(=O)c1ccccc1O (stereo unspecified)	/	/	.	.	.	.
